Target: T1, Fe(3+)-Zn(2+) purple acid phosphatase (Phaseolus vulgaris, UniProt P80366)
T1 sequence (P80366 whole entry): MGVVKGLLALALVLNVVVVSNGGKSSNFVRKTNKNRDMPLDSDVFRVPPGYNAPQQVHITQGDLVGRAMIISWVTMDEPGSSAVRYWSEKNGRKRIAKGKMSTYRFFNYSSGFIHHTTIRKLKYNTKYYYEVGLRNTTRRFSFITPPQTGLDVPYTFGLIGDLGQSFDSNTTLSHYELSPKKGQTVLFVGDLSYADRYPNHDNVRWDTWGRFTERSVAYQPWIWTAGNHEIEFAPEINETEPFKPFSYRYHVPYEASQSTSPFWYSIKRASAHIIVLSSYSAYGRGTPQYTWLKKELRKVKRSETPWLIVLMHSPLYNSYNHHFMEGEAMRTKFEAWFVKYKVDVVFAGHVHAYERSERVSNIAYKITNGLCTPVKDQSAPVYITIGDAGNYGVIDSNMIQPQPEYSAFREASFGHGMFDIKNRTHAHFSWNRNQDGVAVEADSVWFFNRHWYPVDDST
Test: Inhibition of red kidney bean PAP at pH 6.2
Procedure, shortened: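 Each enzyme was run at its own pH optimum: red kidney bean PAP at pH 6.2 and pig PAP at pH 4.9. IC50 values were determined experimentally. Separate inhibition constants were derived for binding to the free enzyme and to the enzyme–substrate complex.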

Ki [µM]	Structure (SMILES)
1470	CCCCCCOC(c1cccc2ccccc12)P(=O)(O)O (racemic) [(+/-)-hexyloxy(naphthalen-1-yl)methylphosphonic acid]
4	CCCCCCCCCCOC(c1cccc2ccccc12)P(=O)(O)O (racemic) [(+/-)-decyloxy(naphthalen-1-yl)methylphosphonic acid]
50	CCCCCCCCOC(c1cccc2ccccc12)P(=O)(O)O (racemic) [(+/-)-naphthalen-1-yl(octyloxy)methylphosphonic acid]
